pEC50, pIC50: −log10 of the molar value.
Tests used:
LNCaP [1] = experiment: Growth inhibition of human LNCaP cells after 5 days by MTT colorimetric assay; conditions: 120 h
LNCaP [2] = experiment: Decrease in androgen receptor protein expression in LNCaP cells by Western blotting; assay type: functional, cell-based; conditions: Homo sapiens
How it was run: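 Whole-cell lysates were made in 0.1M Tris/0.5% Triton X-100 with protease inhibitor, and protein was measured by Bradford. Samples were run on 10% SDS-PAGE and immunoblotted with anti-AR monoclonal AR441 (1:500), HRP secondary and ECL. Signal was normalized to β-actin, and EC50 was taken from dose-response curves.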

Q: What does the source list for `O=c1cc(CO)oc(C(Nc2ccccc2)c2ccccc2)c1O` (centres undefined)?
A: pIC50 (LNCaP [1]): 4.68; pEC50 (LNCaP [2]): 3.67

Q: `CCOC(=O)c1ccccc1OC(=O)Oc1ccccc1C(=O)OCC` was tested. Which pIC50 (LNCaP [1]) did it give?
A: 5.35

Q: What about the pEC50 (LNCaP [2]) of the same compound?
A: 4.18

Q: With `Cc1ccc(S(=O)(=O)Nc2ccc(C)cc2[N+](=O)[O-])cc1` as the compound, how does the pIC50 (LNCaP [1]) read?
A: 4.40

Q: And the pEC50 (LNCaP [2])?
A: 4.12

Q: What does the source list for `CSc1ccc(OS(=O)(=O)c2cccc3nsnc23)cc1`?
A: pIC50 (LNCaP [1]): < 4.30; pEC50 (LNCaP [2]): 4.76

Q: How did the pIC50 (LNCaP [1]) turn out when `CCN(CCO)C(C(=O)c1ccc(Cl)cc1)c1ccc(Cl)cc1` (centres undefined) was run?
A: 5.08

Q: What about the pEC50 (LNCaP [2]) of the same compound?
A: 4.40

Q: `O=C(CNCCCc1ccccc1)c1ccc(O)c(O)c1` was tested. Which pIC50 (LNCaP [1]) did it give?
A: 4.57

Q: What about the pEC50 (LNCaP [2]) of the same compound?
A: 4.36

Q: With `COc1cc(/C=C/C(=O)CC(=O)/C=C/c2ccc(O)c(OC)c2)ccc1O` [CURCUMIN] as the compound, how does the pEC50 (LNCaP [2]) read?
A: 4.46

Q: How did the pEC50 (LNCaP [2]) turn out when `O=C(O)c1ccccc1Nc1cccc(C(F)(F)F)c1` [FLUFENAMIC ACID] was run?
A: 3.70

— ChEMBL document CHEMBL1147925, “First pharmacophore-based identification of androgen receptor down-regulating agents: discovery of potent anti-prostate cancer agents” (Bioorg Med Chem, 2007)
